# Laboratory results reported in ChEMBL document CHEMBL1158343, “Synthesis, antimicrobial and antiviral evaluation of substituted imidazole derivatives” (Eur J Med Chem, 2009).
# Tests used:
# Coxsackievirus B4 [1] = assay: Antiviral activity against Coxsackievirus B4 infected in human HeLa cells assessed as reduction in virus-induced cytopathogenicity after 3 days; type: functional, organism-based; conditions: Enterovirus B, 72 h
# [2] = test system: Vesicular stomatitis virus; assay: Antiviral activity against VSV infected in human HeLa cells assessed as reduction in virus-induced cytopathogenicity after 3 days; type: functional, organism-based; conditions: 72 h
# [3] = Cytotoxicity against african green monkey Vero cells assessed as alteration in cell morphology; type: cell-based; conditions: chlorocebus sabaeus
# Outline: (§1)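 Uninfected cell cultures tested in parallel with the CPE-reduction antiviral assay; cells grown to confluency, then serial compound dilutions added and incubated at 37 °C (3 days in the parallel antiviral set-up). Read-out is microscopic examination of morphology; value is the minimum cytotoxic concentration, the lowest causing a microscopically detectable alteration of normal cell morphology.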
# Punta Toro virus = assay: Antiviral activity against Punta Toro virus infected in african green monkey Vero cells assessed as reduction in virus-induced cytopathogenicity after 3 days; type: functional, organism-based; conditions: 72 h
# [4] = Cytotoxicity against human HEL cells assessed as alteration in cell morphology; type: cell-based; outline: as §1
# [5] = test system: Mammalian orthoreovirus 1; assay: Antiviral activity against Reovirus 1 infected in african green monkey Vero cells assessed as reduction in virus-induced cytopathogenicity after 3 days; type: functional, organism-based; conditions: Mammalian orthoreovirus 1, Vero, 72 h
# Staphylococcus aureus = assay: Antimicrobial activity against Staphylococcus aureus after 24 hrs by tube dilution method; type: functional
# Outline: (§2)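 Tube dilution in DMSO (stock 100 mg/ml) with serial dilutions; incubation 37 °C for 48 h for C. albicans (other organisms' times truncated in text). MIC read as lowest concentration inhibiting visible growth. Norfloxacin (bacteria) and fluconazole (fungi) as reference drugs.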
# Human alphaherpesvirus 1 [6] = assay: Antiviral activity against thymidine kinase-deficient acyclovir-resistant HSV1 KOS infected in human HEL cells assessed as reduction in virus-induced cytopathogenicity after 3 days; type: functional, organism-based; conditions: Human alphaherpesvirus 1, KOS, 72 h
# [7] = test system: Vesicular stomatitis virus; assay: Antiviral activity against VSV infected in human HEL cells assessed as reduction in virus-induced cytopathogenicity after 3 days; type: functional, organism-based; conditions: 72 h
# Human alphaherpesvirus 1 [8] = assay: Antiviral activity against HSV1 KOS infected in human HEL cells assessed as reduction in virus-induced cytopathogenicity after 3 days; type: functional, organism-based; conditions: Human alphaherpesvirus 1, KOS, 72 h
# Aspergillus niger = assay: Antimicrobial activity against Aspergillus niger after 7 days by tube dilution method; type: functional; conditions: 168 h; outline: as §2
# Bacillus subtilis = assay: Antimicrobial activity against Bacillus subtilis after 24 hrs by tube dilution method; type: functional; outline: as §2
# Sindbis virus = assay: Antiviral activity against Sindbis virus infected in african green monkey Vero cells assessed as reduction in virus-induced cytopathogenicity after 3 days; type: functional, organism-based; conditions: 72 h
# [9] = Cytotoxicity against human HeLa cells assessed as alteration in cell morphology; type: cell-based; outline: as §1
# Coxsackievirus B4 [10] = assay: Antiviral activity against Coxsackievirus B4 infected in african green monkey Vero cells assessed as reduction in virus-induced cytopathogenicity after 3 days; type: functional, organism-based; conditions: Enterovirus B, 72 h
# Escherichia coli = assay: Antimicrobial activity against Escherichia coli after 24 hrs by tube dilution method; type: functional; outline: as §2
# Human alphaherpesvirus 2 = assay: Antiviral activity against HSV2 G infected in human HEL cells assessed as reduction in virus-induced cytopathogenicity after 3 days; type: functional, organism-based; conditions: Human alphaherpesvirus 2, strain G, 72 h
# Human respirovirus 3 = assay: Antiviral activity against Parainfluenza-3 virus infected in african green monkey Vero cells assessed as reduction in virus-induced cytopathogenicity after 3 days; type: functional, organism-based; conditions: Human respirovirus 3, Vero, 72 h
# Candida albicans = assay: Antimicrobial activity against Candida albicans after 48 hrs by tube dilution method; type: functional; outline: as §2
# [11] = test system: Respiratory syncytial virus; assay: Antiviral activity against RSV infected in human HeLa cells assessed as reduction in virus-induced cytopathogenicity after 3 days; type: functional, organism-based; conditions: 72 h
SMILES,EC50 (Coxsackievirus B4 [1]) [µg/mL],EC50 [2] [µg/mL],MCC [3] [µg/mL],EC50 (Punta Toro virus) [µg/mL],MCC [4] [µg/mL],EC50 [5] [µg/mL],MBC (Staphylococcus aureus) [µM],MIC (Staphylococcus aureus) [µM],EC50 (Human alphaherpesvirus 1 [6]) [µg/mL],EC50 [7] [µg/mL],EC50 (Human alphaherpesvirus 1 [8]) [µg/mL],MFC (Aspergillus niger) [µM],MIC (Aspergillus niger) [µM],MBC (Bacillus subtilis) [µM],MIC (Bacillus subtilis) [µM],EC50 (Sindbis virus) [µg/mL],MCC [9] [µg/mL],EC50 (Coxsackievirus B4 [10]) [µg/mL],MBC (Escherichia coli) [µM],MIC (Escherichia coli) [µM],further results
O=C(c1ccccc1Br)n1ccnc1-c1ccc(Cl)cc1,> 100,> 100,> 100,> 100,> 100,> 100,17,2,> 100,> 100,> 100,69,8,17,2,> 100,> 100,> 100,17,2,EC50 (Human alphaherpesvirus 2): > 100 µg/mL; EC50 (Human respirovirus 3): > 100 µg/mL; MFC (Candida albicans): 138 µM; MIC (Candida albicans): 17 µM; EC50 [11]: > 100 µg/mL
O=C(c1ccc([N+](=O)[O-])cc1)n1ccnc1-c1cccc([N+](=O)[O-])c1,> 100,> 100,> 100,100,> 100,> 100,147,18,> 100,> 100,> 100,73,9,295,36,> 100,> 100,> 100,36,9,EC50 (Human alphaherpesvirus 2): > 100 µg/mL; EC50 (Human respirovirus 3): > 100 µg/mL; MFC (Candida albicans): 295 µM; MIC (Candida albicans): 18 µM; EC50 [11]: > 100 µg/mL
